As usually defined, the inhibition is how much of the control response was suppressed. One may read the IC50 as the concentration that gives 50% inhibition.

The source made the active and inactive calls. No cut-off for these calls is given here.

In assay [1] the test system is T1, Histone deacetylase 6 (Danio rerio), F8W4B7 [H574A].
T1 sequence (whole entry): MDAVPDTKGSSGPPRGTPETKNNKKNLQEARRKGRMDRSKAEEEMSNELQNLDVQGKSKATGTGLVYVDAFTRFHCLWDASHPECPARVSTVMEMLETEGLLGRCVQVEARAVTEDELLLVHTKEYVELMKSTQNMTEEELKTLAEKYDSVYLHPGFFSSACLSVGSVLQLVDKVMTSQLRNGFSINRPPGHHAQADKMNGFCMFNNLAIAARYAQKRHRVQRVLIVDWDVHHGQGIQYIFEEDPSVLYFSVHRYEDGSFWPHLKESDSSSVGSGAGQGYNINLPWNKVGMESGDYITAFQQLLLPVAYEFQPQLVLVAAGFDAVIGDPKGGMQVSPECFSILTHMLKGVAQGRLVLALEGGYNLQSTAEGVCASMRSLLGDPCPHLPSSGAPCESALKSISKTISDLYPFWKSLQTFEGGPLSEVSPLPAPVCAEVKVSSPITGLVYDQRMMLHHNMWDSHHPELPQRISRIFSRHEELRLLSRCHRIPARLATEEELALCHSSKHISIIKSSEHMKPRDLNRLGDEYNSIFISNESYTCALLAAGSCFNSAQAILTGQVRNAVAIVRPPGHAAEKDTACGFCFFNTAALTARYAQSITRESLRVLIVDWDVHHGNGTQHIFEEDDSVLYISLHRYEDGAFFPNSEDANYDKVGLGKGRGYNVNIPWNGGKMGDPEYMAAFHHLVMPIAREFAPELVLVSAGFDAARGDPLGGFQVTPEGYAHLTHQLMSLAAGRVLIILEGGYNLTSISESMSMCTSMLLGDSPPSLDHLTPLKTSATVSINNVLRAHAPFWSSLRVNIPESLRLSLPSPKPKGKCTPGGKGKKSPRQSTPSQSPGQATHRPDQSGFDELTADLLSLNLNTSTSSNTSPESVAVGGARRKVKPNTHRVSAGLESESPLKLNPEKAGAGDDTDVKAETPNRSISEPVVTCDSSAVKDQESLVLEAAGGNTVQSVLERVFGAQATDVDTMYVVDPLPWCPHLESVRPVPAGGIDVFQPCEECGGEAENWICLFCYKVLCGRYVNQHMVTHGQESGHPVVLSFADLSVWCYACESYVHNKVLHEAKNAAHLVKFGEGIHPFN
The assay can be described thus: Irreversible inhibition of Danio rerio HDAC6 H574A mutant catalytic domain 2 assessed as enzyme catalysed ring opening by measuring reduction in 2-(Benzylamino)pyrimidine-5-carbohydrazide formation at 100 uM incubated overnight by LC-MS analysis. The method in brief: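 Zebrafish HDAC6 CD2 mutants were made by site-directed mutagenesis and expressed in BL21(DE3). Enzyme at 50 μM was incubated overnight with 100 μM inhibitor in 50 mM HEPES pH 7.5, 100 mM KCl, 1 mM TCEP, 5% glycerol; an enzyme-free control was included. Protein was methanol-precipitated and filtered, and products were analysed by C18 UPLC-MS with a 2-min gradient.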

Assay [2] has as its target Histone deacetylase 3/Nuclear receptor corepressor 2 (HDAC3/NCoR2) (Homo sapiens) (UniProt O15379+Q9Y618). The assay can be described thus: Inhibition of C-terminal His-tagged human HDAC3 (1 to 428 residues)/N-terminal GST tagged human NcoR2 (395 to 489 residues) expressed in Sf9 insect cells using Z-Lys(Ac)-AMC as fluorogenic substrate at 10 uM preincubated for 60 mins followed by substrate addition and measured after 90 mins by microplate reader analysis relative to control. The following applies: time 150.0 min. The method in brief:
(§1)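 Human recombinant enzyme was preincubated with 3-fold inhibitor dilutions for 60 min at 25 °C in Tris-HCl pH 8.0 buffer with BSA. ZMAL (75 μM solution) was then added, and the mix was incubated 90 min at 37 °C (max 1% DMSO). Trypsin was added for 30 min at 37 °C, and fluorescence was read at ex 355/em 460. Tested at least twice in duplicate.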

Assay [3] deals with T2, Protein deacetylase HDAC6 (Homo sapiens, UniProt Q9UBN7).
T2 sequence (Q9UBN7 whole entry): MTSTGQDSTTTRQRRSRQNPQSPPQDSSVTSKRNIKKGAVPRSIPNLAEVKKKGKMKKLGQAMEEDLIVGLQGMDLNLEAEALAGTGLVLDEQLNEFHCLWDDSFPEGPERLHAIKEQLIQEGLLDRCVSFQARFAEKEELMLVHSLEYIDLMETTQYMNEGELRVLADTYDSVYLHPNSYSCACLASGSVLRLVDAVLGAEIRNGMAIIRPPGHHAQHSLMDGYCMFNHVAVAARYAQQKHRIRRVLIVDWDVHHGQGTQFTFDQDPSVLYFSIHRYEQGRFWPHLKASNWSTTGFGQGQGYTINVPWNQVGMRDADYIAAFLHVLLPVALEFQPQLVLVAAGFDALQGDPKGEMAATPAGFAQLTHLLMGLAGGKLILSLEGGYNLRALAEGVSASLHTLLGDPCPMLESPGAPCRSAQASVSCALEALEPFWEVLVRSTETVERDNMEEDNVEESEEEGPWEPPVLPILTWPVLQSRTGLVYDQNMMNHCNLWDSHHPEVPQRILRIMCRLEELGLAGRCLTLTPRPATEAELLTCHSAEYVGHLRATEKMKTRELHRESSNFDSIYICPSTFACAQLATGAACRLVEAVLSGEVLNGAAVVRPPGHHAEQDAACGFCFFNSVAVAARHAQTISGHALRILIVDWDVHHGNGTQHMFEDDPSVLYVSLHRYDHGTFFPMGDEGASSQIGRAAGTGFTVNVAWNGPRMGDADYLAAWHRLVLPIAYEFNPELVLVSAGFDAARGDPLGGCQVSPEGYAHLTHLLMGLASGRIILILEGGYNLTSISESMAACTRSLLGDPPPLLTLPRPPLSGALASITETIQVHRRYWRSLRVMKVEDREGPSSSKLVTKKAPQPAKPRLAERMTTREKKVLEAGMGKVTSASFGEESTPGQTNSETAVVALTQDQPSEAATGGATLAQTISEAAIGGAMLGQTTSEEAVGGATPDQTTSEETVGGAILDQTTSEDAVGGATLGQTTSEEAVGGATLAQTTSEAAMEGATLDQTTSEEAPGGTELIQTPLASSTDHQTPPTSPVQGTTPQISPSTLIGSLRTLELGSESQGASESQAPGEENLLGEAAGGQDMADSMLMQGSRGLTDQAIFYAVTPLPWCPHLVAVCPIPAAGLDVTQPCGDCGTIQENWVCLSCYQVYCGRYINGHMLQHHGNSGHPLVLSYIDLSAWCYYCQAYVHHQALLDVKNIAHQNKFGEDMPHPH
The assay can be described thus: Inhibition of N-terminal GST tagged human recombinant HDAC6 (1 to 1215 residues) expressed in Sf9 insect cells using Z-Lys(Ac)-AMC as fluorogenic substrate preincubated for 60 mins followed by substrate addition and measured after 90 mins by microplate reader analysis.

Assay [4] concerns the target Histone deacetylase 2 (Homo sapiens) (UniProt Q92769). Put plainly: Inhibition of C-terminal 6His-tagged human recombinant HDAC2 (1 to 488 residues) expressed in Sf9 insect cells using Z-Lys(Ac)-AMC as fluorogenic substrate at 10 uM preincubated for 60 mins followed by substrate addition and measured after 90 mins by microplate reader analysis relative to control. Conditions: time 150.0 min. In a few lines: as §1

Chain of Histone deacetylase 2 (Homo sapiens) (Q92769 whole entry, the tested form may be a part): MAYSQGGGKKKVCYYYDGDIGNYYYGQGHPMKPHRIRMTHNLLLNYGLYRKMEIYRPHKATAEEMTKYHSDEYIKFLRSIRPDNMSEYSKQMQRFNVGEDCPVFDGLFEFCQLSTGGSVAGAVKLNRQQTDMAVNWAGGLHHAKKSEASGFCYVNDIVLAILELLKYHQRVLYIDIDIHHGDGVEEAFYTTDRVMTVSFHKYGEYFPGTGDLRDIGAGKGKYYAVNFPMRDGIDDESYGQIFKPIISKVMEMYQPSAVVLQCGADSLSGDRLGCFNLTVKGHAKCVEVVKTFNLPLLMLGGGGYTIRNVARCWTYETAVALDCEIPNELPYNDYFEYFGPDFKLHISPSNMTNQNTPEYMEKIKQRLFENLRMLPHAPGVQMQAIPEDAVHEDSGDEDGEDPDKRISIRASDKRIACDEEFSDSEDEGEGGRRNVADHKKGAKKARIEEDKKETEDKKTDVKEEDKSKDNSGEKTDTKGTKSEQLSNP

As to `FC(F)(F)c1nnc(-c2cnc(NCc3ccccc3)nc2)o1`, the inhibition entry in assay [1] is “Active”. The inhibition in assay [2] and in assay [4] was less than 15% throughout. Moreover, in assay [3], the half-maximal inhibitory concentration (IC50) was determined as 531 nM.

As for `FC(F)c1nnc(-c2cnc(NCc3ccccc3)nc2)o1`, the inhibition result in assay [1] is “Active”. Moreover, the inhibition in assay [2] and in assay [4] was less than 15% throughout. Also, the half-inhibitory concentration (IC50) in assay [3] was determined as 193 nM.

(Values after ChEMBL document CHEMBL5365542, “Difluoromethyl-1,3,4-oxadiazoles Are Selective, Mechanism-Based, and Essentially Irreversible Inhibitors of Histone Deacetylase 6” (J Med Chem, 2023).)
